TRAIL sens C8: sensitizes caspase-8 expressing cells to TRAIL. NB7+C8 cells + TRAIL, ATPlite viability luminescence. inhibition (viability loss, TRAIL sensitization), % at 10 µM. hit rate 1% among 360,000. AID 624354;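 active = compounds causing at least 50% loss of cell viability in the single-dose screen, relative to plate controls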
PPC-1+TRAIL kill: PPC-1 cancer cell killing with TRAIL present; PPC-1 cells + TRAIL, ATPLite viability luminescence; cell killing (% activity), % at 4 µM or 5 µM; hit rate 0.41% among 220,000; AID 1443;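 active = cell killing above 50% in the first pass at 4 µM, then a duplicate retest at 5 µM averaging 50% or more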;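 also: plate controls were cells with TRAIL plus DMSO for no effect and medium-only wells lacking cells for full effect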
FLuc inhib CS: Photinus pyralis luciferase inhibition counter-screen. ATPLite firefly luciferase biochemical luminescence, 10 min. P08659. inhibition, % at 10 µM. hit rate 1.5% among 200,000;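 active = inhibition above about 50% when tested at 10 µM, limit read from the data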
Target sequence (P08659 whole entry, looked up): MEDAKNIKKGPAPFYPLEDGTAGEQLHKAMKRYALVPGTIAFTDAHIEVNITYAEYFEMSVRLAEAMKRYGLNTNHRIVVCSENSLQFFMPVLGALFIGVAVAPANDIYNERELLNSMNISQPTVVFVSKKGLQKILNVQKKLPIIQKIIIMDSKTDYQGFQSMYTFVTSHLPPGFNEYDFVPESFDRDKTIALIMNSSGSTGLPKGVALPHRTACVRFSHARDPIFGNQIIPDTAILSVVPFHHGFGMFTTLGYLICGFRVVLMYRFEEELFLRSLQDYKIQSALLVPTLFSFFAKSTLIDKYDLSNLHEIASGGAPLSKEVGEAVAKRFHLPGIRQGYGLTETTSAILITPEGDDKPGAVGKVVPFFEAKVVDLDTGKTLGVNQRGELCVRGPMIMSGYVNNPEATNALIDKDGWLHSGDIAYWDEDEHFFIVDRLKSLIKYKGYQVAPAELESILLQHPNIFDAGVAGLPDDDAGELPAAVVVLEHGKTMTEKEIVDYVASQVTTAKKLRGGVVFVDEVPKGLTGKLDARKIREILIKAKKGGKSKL
FLuc stim CS: firefly luciferase counter-screen for stimulation assays; ATPlite luciferase biochemical, luminescence, 10 min; 0 = ATP-free wells, 1 = DMSO control; activation factor at 10 µM; 200,000 tested, under 10 active;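 active = luciferase activation factor, scaled between plate controls, of at least 2 with compound at 10 µM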
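System: cell-free luciferase reagent; medium: PBS as buffer for the ATP substrate; doses: test compounds dosed from 2 mM stocks in 100% DMSO; incubation: 10 min, room temperature; measured by: luminescence from luciferase reaction; read-out: luciferase activation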
Starred values were filed as active, the others as inactive; / = no result shown. Only some compounds are listed: those with a hit (about 1.5% of all), similar ones and a draw of the others.

SMILES	TRAIL sens C8	PPC-1+TRAIL kill	FLuc inhib CS	FLuc stim CS
Cc1ccccc1NC(=S)c1nc2ccccc2[nH]1	23	21	36	0.6
CC(C)(C)c1ccc(C(=O)Nc2cccc(S(=O)(=O)NC3=NCCC3)c2)cc1	86*	/	/	/
CCCCCNC(=O)C(CCc1ccccc1)n1c(=O)c(-c2ccccc2)nc2ccccc21 (configuration not stated)	2	/	/	/
O=C(Nc1ccc(Cl)c(Cl)c1)Nc1ccccc1C(=O)O	63*	14	67*	0.3
CCN(CC)CCn1c2c(c(SCC(=O)Nc3nc4ccc(C)cc4s3)nc1=O)CCC2	66*	/	/	/
c1ccc2sc(-c3ccncc3)nc2c1	-2	8	/	/
COc1ccc2cc1Oc1ccc(cc1)C[C@H]1c3c(cc(OC)c4c3Oc3c(ccc5c3[C@H](C2)N(C)CC5)O4)CCN1C	88*	/	/	/
O=C(N/N=C/c1ccc2nccnc2c1)c1ccncc1	24	-2	/	/
CN(C)c1ccc(/C=N/n2ncc3ccccc32)cc1	51*	43	60*	0.4
Cc1cc2nc3ccc(N(C)C)cc3nc2cc1N	52*	/	/	/
O=[N+]([O-])c1ccc(Cl)c(S(=O)(=O)Nc2cccc(-c3ccc(N4CCOCC4)nn3)c2)c1	58*	/	/	/
CC(C)C[C@@H]1COc2cccc(N3CCC[C@@H]3CO)c2S(=O)(=O)N1	-7	/	/	/
O=C(Nc1ccc2nc(-c3cccnc3)[nH]c2c1)C1CCCCC1	31	35	64*	0.4
Cc1cc(NS(C)(=O)=O)c(=O)n(Cc2c(F)cccc2Cl)c1	-9	/	/	/
Cc1cc(C(=O)COC(=O)c2ccc[nH]c2=O)c(C)n1C1CC1	13	24	64*	0.4
CCOC(=O)C1CCCN(C(=O)c2ccc(Cl)c(S(=O)(=O)N3CCCCCC3)c2)C1 (configuration not stated)	6	-6	6	0.9
c1ccc2c(c1)COc1c3cc4c(cc3nn1-2)OCO4	59*	/	/	/
Cc1ccc(OCC(=O)Nc2ccc3c(c2)OCCO3)cc1C	3	18	8	0.9
Cc1ccc(Cn2nc(-c3ccccc3)nc2-c2ccccc2)cc1	8	15	-4	1
Cc1ccc(NC(=O)CSc2nn(-c3ccccc3)c(=S)s2)cc1S(=O)(=O)N(C)C	66*	-12	-6	1.1
O=C(CC1CC2CCC1C2)NCCc1ccc(Cl)cc1 (configuration not stated)	-1	/	/	/
CCn1c(-c2ccccc2)csc1=Nc1ccc(S(=O)(=O)O)cc1	19	20	54*	0.5
CCOC(=O)N1CCN(C2=C(NS(=O)(=O)c3ccc(C)cc3)C(=O)c3ccccc3C2=O)CC1	53*	/	/	/
CCCCn1c(SCC(=O)Nc2nnc(CC)s2)nc2c1c(=O)n(C)c(=O)n2C	64*	19	-7	1.1
Cc1nn(-c2ccccc2)c(C)c1/C=N/n1cnnc1	0	-22	3	1
SMILES	TRAIL sens C8	PPC-1+TRAIL kill	FLuc inhib CS	FLuc stim CS
CN(C)/C=C(\C#N)C(=O)N/N=C/c1ccc(Cl)cc1	2	5	8	0.9
COCCSc1nnc(NC(=O)c2ccc([N+](=O)[O-])cc2)s1	-2	8	6	0.9
CC(C)C(=O)Nc1ccc(-c2nc3cccnc3o2)cc1	47	37	67*	0.3
COc1cc2nc(N3CCNCC3)nc(N)c2cc1OC	53*	23	-8	1.1
COc1ccc(/C=C/C(=O)c2ccc3c(c2)OCO3)c(OC)c1	56*	49	78*	0.2
CCOc1ccc(NC(=O)c2ccccn2)cc1	91*	87*	96*	0
Nc1ccccc1C(=O)/C=C/c1ccc2c(c1)OCO2	28	28	62*	0.4
CN(C)S(=O)(=O)c1ccc(N2CCN(S(=O)(=O)c3ccc(F)cc3)CC2)c(Cl)c1	53*	28	-10	1.1
Cc1ccc2c(c1)COc1c3ccc(C(=O)NCCO)cc3nn1-2	32	23	/	/
Cc1ccccc1C(C(=O)NC1CCCCC1)N(C(=O)c1ccccn1)c1cccnc1 (configuration not stated)	6	0	-8	1.1
CCc1ccc2nc(N(CCCN(C)C)C(=O)c3ccc(C(=O)c4ccccc4)cc3)sc2c1	62*	/	/	/
Cc1ccc2c(c1)C(N1CCCC1=O)CC(c1ccco1)N2 (configuration not stated)	48*	-17	95*	0.1
Cc1oc2c(c1C(=O)c1ccccc1)C(=O)C(=O)c1ccccc1-2	97*	17	-5	1.1
CCC(C)[C@H]1CNC(=O)C(=O)N1CCCCC1CCCCC1 (some centres not stated)	1	/	/	/
C[C@H]1CN([C@@H](C)CO)C(=O)c2cccc(NC(=O)c3nc4ccccc4s3)c2O[C@H]1CN(C)C(=O)Nc1ccc(F)cc1	-1	/	/	/
CCOc1ccc(NS(=O)(=O)c2ccc(C(=O)N(C)Cc3cccc(OC)c3OC)cc2)cc1	7	/	/	/
CC(C)(C)c1ccc(OCc2ccc(C(=O)NCc3cccnc3)o2)cc1	-4	7	0	1
Cc1cc(OCc2cc(C(=O)N(C)C(C)c3ccccn3)no2)cc(C)c1Cl (configuration not stated)	-2	/	/	/
CCOC(=O)C1=CNS(=O)(=O)NC1c1ccc(C[C@H](NC(=O)CNC(=O)CCc2ccccc2)C(N)=O)cc1 (some centres not stated)	-6	/	/	/
CCCCn1c(Nc2ccccc2)nc2ccccc21	-5	-6	0	1
O=C(/C=C/NNC(=O)c1ccccc1)c1ccc([N+](=O)[O-])cc1	50*	40	8	0.9
O=C(N/N=C/c1cccc(OC2CSC2)c1)c1ccccc1O	16	27	34	0.7
O=C(Sc1cccc2cccnc12)c1ccc(F)cc1	/	58*	-4	1
O=C(Nc1ccc2c(c1)OCO2)c1ccc(Br)s1	41	34	61*	0.4
COc1ccc(/C=N/N=C(\N)c2nonc2N)cc1	18	10	52*	0.5
SMILES	TRAIL sens C8	PPC-1+TRAIL kill	FLuc inhib CS	FLuc stim CS
CCOc1cc(OCC)cc(C(=O)N2CCC[C@@H]2C(=O)N2CCC[C@@H]2C(=O)NCc2ccccc2Cl)c1	-7	/	/	/
N/C(=N\OC(=O)c1cccc(Cl)c1)c1ccccn1	56*	40	91*	0.1
CCc1ccc(/C=C2\SC(=S)N(CCCC(=O)NCCCN3CCOCC3)C2=O)cc1	75*	/	/	/
Oc1cccc(/C=C/c2ccc3cccc(O)c3n2)c1	33	/	/	/
CC1CC(=O)c2c(cc3c(-c4c(O)cc(O)c5c(O)c6c(cc45)OC(C)CC6=O)c(O)cc(O)c3c2O)O1 (configuration not stated)	88*	14	-2	1
CN(CC(=O)Nc1ccc(F)c(F)c1F)C(=O)CC1CCCCC1	8	/	/	/
O=C(CSc1nnc(NC(=O)c2ccccc2)s1)NC1CCCC1	57*	/	/	/
CC(Oc1cccc2ccccc12)C(=O)N/N=C/c1cccnc1 (configuration not stated)	-2	/	/	/
Cn1c(=O)c2cc(NC(=O)CCc3ccccc3)ccc2n1-c1ccccc1F	23	/	/	/
CCC(Oc1ccccc1OC)C(=O)N1CC(=O)Nc2ccccc21 (configuration not stated)	5	/	/	/
O=C(CCCC(=O)N(c1ccc(F)cc1)C(C(=O)NC1CCCC1)c1ccc(O)cc1)Nc1ccccn1 (configuration not stated)	0	/	/	/
O=C(CN1C(=O)NC2(CCCC2)C1=O)NNC(=O)c1ccccc1F	6	/	/	/
O=C(OCCC12CC3CC(CC(C3)C1)C2)c1ccc(NCc2cc(O)ccc2O)cc1	92*	/	/	/
Cc1ccc(N(C(=O)Cn2nnc(-c3ccccc3)n2)C(C(=O)NC2CCCCC2)c2ccccn2)cc1C (configuration not stated)	2	2	-2	1
Cc1cc(/C=C(/C#N)C(=O)Nc2ccccc2)c(C)n1-c1cccnc1	38	27	50*	0.5
CCc1nnc(NC(=O)CSc2nc(C)c3c(c2C#N)CCCC3)s1	66*	57*	12	0.9

Screening results (PubChem BioAssay)
